Calls of active or inactive are those of the source. Rule as the data show it, unless noted: active = inhibition above about 30%; inactive = the rest.
How the values were obtained:
[1] = reducers of endogenous Her2 protein level, primary screen, SKBR3 breast tumor cells, AlphaScreen, ATP viability (AID 461;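 active = Her2 level under about 52% in both replicate screens, with viability over 70% of control, limit read from the data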;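 as to Her2 level: lower value means less Her2 protein in the cells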;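 as to viability: percent of carrier control wells set as 100% viability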); conditions: 18-24 h, measured here: SKBR3 viability, ATP luminescence, at 10 µM
[2] = target: Receptor tyrosine-protein kinase erbB-2 (Homo sapiens) (UniProt P04626); test: as above; conditions: 18-24 h, at 10 µM, stronger effect = lower value
Chain of Receptor tyrosine-protein kinase erbB-2 (Homo sapiens) (P04626 whole entry, looked up): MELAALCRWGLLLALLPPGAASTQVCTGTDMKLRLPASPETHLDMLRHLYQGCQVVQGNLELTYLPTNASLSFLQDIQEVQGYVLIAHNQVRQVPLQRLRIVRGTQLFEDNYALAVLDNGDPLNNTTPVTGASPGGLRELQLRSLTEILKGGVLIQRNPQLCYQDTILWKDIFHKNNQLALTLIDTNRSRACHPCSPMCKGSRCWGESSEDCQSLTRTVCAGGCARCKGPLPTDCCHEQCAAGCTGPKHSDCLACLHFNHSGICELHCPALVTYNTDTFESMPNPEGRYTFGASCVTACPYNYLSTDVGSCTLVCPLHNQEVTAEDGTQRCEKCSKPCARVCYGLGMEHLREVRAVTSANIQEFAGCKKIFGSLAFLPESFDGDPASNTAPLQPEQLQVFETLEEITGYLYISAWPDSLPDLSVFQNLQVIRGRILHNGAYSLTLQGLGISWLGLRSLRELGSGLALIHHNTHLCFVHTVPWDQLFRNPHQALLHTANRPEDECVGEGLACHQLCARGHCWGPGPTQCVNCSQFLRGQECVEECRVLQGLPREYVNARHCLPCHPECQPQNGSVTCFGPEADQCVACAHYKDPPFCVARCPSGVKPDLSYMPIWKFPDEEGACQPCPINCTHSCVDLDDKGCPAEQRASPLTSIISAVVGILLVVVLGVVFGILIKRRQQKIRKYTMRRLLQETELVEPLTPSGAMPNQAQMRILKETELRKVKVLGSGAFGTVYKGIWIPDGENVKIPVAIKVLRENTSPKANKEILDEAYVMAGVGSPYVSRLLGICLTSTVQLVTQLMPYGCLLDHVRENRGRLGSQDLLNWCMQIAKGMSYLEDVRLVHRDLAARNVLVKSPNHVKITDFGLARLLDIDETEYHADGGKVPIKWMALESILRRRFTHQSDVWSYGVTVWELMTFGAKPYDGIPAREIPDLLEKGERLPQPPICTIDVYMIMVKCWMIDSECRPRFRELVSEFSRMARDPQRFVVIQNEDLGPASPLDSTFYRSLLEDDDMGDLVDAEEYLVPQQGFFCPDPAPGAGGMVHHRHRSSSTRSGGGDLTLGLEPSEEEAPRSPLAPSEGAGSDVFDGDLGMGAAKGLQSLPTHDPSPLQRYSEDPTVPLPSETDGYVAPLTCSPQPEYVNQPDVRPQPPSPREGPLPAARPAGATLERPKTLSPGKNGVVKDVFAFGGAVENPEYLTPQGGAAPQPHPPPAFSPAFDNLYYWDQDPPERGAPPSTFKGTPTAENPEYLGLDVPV

[3] = SK-BR-3 cell growth inhibitors, pilot screen, 24 h, human (AID 572;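 active = viability at or below 10% of carrier control in both of two separate runs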;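 also: compound exposure lasted between 18 and 24 h rather than exactly 24 h; 100% = carrier-treated control wells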); conditions: SK-BR-3 viability, CellTiter-Glo luminescence, at 10 µM, stronger effect = lower value
[4] = HUVEC growth inhibition – cell-based, human, primary screen (AID 575;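 active = viability at or below 30% in both replicate assays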;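 also: 100% = median of untreated cell wells with 0.1% DMSO on each plate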); conditions: HUVEC proliferation, CellTiter-Glo luminescence, 72 h; at 10 µM; stronger effect = lower value
Outline: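 Test system – primary HUVEC, no more than 12 passages · Dosing – one dose, 10 µM final, 0.1% DMSO · Times – 72 h treatment at 37 °C · Measured by – ATP-based CellTiter-Glo luminescent read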

[5] = growth inhibitors of H69AR lung tumor, primary screen, human, duplicate replicates (AID 580;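 active = viability at or under a set limit in both replicates, limit being median viability minus 3 SD, cut at about 48% in these data, passing the limit was not always enough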;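 also: 100% = mean luminescence of untreated wells and 0% = no signal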); conditions: H69AR lung tumor cells viability, ATP luminescence, 72 h; at 10 µM; stronger effect = lower value
[6] = reversal of MRP1-mediated doxorubicin resistance, pilot screen, H69AR cells, doxorubicin co-treatment (AID 601;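 active = viability loss from added drug above about 55%, and viability with drug at most 40%, in both replicates, limit read from the data, passing the limit was not always enough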); conditions: CellTiter-Glo, 72 h, at 10 µM; for differential viability (reversal): stronger effect = higher value
[7] = 384-well plate pilot, post-Golgi transport modulator project, inhibition of yeast transport mutant growth (AID 636; in the data active = inhibition above about 31%); conditions: absorbance 615 nm, about 18 h, stronger effect = higher value
[8] = growth suppression of yeast trafficking mutant, preliminary HTS, modulators of trafficking downstream of Golgi apparatus project, 1536-format plate, OD 615 nm (AID 637); conditions: yeast transport mutant growth, absorbance 615 nm, 18 h; stronger effect = higher value
[9] = H69AR cells + 2 uM doxorubicin, measured here: viability with 2 uM doxorubicin, stronger effect = lower value
[10] = H69AR cells, compound alone cytotoxicity

Structure (SMILES)	viability [1]	Her2 level [2]	viability [3]	viability [4]	viability [5]	differential viability (reversal) ([6]; H69AR cells + 2 uM doxorubicin)	viability [6, 9]	viability [6, 10]	inhibition [7]	inhibition [8]
CN1CCN(c2ncnc3c2cnn3-c2ccc(Cl)cc2)CC1	109%	94% (inactive)	109% (inactive)	53.6% (inactive)	89.3% (inactive)	1.02% (inactive)	88.3%	89.3%	-0.27% (inactive)	2.5% (inactive)
CC(C)(C)OC(=O)N1CC=C2C(C#N)=C(N)C(C#N)(C#N)[C@H](c3cccnc3)[C@H]2C1	88%	100% (inactive)	88% (inactive)	81.1% (inactive)	86.3% (inactive)	-12.4% (inactive)	98.7%	86.3%	-2.67% (inactive)	14% (inactive)
CCn1cc(C(=O)N2CCN(C(=O)c3ccco3)CC2)c2cc(OC)c(OC)cc2c1=O	95%	84% (inactive)	95% (inactive)	91.3% (inactive)	98.1% (inactive)	0.175% (inactive)	97.9%	98.1%	-4.61% (inactive)	-2.36% (inactive)
O=C(NCc1ccco1)Nc1ccc2nsnc2c1	104%	114% (inactive)	104% (inactive)	51.5% (inactive)	22% (active)	-1.17% (inactive)	23.2%	22%	-3.6% (inactive)	-6.45% (inactive)
CCOC(=O)c1[nH]c(C)c(C(=O)Nc2ccccc2F)c1C	89.5%	75.5% (inactive)	89.5% (inactive)	61.8% (inactive)	16.1% (active)	-51% (inactive)	67.1%	16.1%	-4.47% (inactive)	4.13% (inactive)
CCOc1ccccc1N1CCN(C(=O)c2ccncc2)CC1	97%	100% (inactive)	97% (inactive)	90.2% (inactive)	93.6% (inactive)	13.4% (inactive)	80.2%	93.6%	-2.99% (inactive)	-9.34% (inactive)
CC(C)(C)NC(=O)C(c1ccco1)N(C(=O)Cn1nnc(-c2ccc(F)cc2)n1)c1ccccc1 (stereo not given)	89.5%	80% (inactive)	89.5% (inactive)	101% (inactive)	102% (inactive)	3.25% (inactive)	98.4%	102%	-0.92% (inactive)	0% (inactive)
CCCCN(CC)S(=O)(=O)N1CCC(C(=O)NCc2ccc(F)cc2)CC1	97%	113% (inactive)	97% (inactive)	109% (inactive)	101% (inactive)	0.67% (inactive)	101%	101%	-4.34% (inactive)	2.62% (inactive)
Cc1cc(C)cc(NC(=O)c2nnn(Cc3cc(C)ccc3C)c2N)c1	111%	92% (inactive)	111% (inactive)	71.3% (inactive)	88.1% (inactive)	-2.83% (inactive)	90.9%	88.1%	-0.8% (inactive)	-1.33% (inactive)
COc1ccc(C)cc1NC(=O)CN1CCN(S(=O)(=O)c2ccc(Cl)cc2)CC1	81.5%	87% (inactive)	81.5% (inactive)	74.7% (inactive)	82.6% (inactive)	25.3% (inactive)	57.3%	82.6%	-3.55% (inactive)	-2.17% (inactive)
CCN(CC)C(=O)c1sc2nc(-c3cccs3)cc(-c3cccs3)c2c1N	102%	88.5% (inactive)	102% (inactive)	76.2% (inactive)	71.8% (inactive)	-12.7% (inactive)	84.5%	71.8%	-4.67% (inactive)	21% (inactive)
O=C(OCCCN1C(=O)c2ccccc2C1=O)c1ccco1	102%	105% (inactive)	102% (inactive)	96% (inactive)	95.2% (inactive)	1.29% (inactive)	93.9%	95.2%	0.79% (inactive)	-0.16% (inactive)
CCOC(=O)C1CCCN(Cc2nc(N)nc(Nc3ccccc3)n2)C1 (stereo not given)	100%	87% (inactive)	100% (inactive)	92.8% (inactive)	91.1% (inactive)	5.62% (inactive)	85.5%	91.1%	1.05% (inactive)	0.32% (inactive)
Cc1occc1C(=O)Nc1cccnc1	101%	92% (inactive)	101% (inactive)	100% (inactive)	97.7% (inactive)	3.58% (inactive)	94.1%	97.7%	-7.73% (inactive)	2.9% (inactive)
CC(=O)c1c(C)[nH]c(C(=O)OCc2nnc(-c3ccccc3)o2)c1C	92%	96.5% (inactive)	92% (inactive)	70.4% (inactive)	72.6% (inactive)	-5.71% (inactive)	78.3%	72.6%	0% (inactive)	26.7% (inactive)
CC1CCc2cc(F)cc3c(O)c(C(=O)Nc4cnccn4)c(=O)n1c23 (stereo not given)	97.5%	82.5% (inactive)	97.5% (inactive)	99.9% (inactive)	92.8% (inactive)	-1.42% (inactive)	94.2%	92.8%	-0.92% (inactive)	4.52% (inactive)
CCOc1ccccc1N(C(=O)c1ccco1)C(C(=O)NC1CCCC1)c1cccnc1 (stereo not given)	84%	104% (inactive)	84% (inactive)	101% (inactive)	90.5% (inactive)	-6.1% (inactive)	96.6%	90.5%	-1.78% (inactive)	-2.54% (inactive)
CCCCc1nc2n[nH]c(N)c2c2c1CCCC2	138%	96% (inactive)	138% (inactive)	59.9% (inactive)	92.3% (inactive)	6.68% (inactive)	85.6%	92.3%	-5.47% (inactive)	-0.82% (inactive)
COc1cccc(N(C(=O)c2ccco2)C(C(=O)NC2CCCC2)c2ccc(N(C)C)cc2)c1 (stereo not given)	98%	92.5% (inactive)	98% (inactive)	97.5% (inactive)	91.8% (inactive)	14.6% (inactive)	77.2%	91.8%	-5.45% (inactive)	-2.13% (inactive)
COc1ccccc1-n1c(SCC(=O)Nc2ccc3c(c2)OCO3)nc2c(c1=O)SCC2	82.5%	112% (inactive)	82.5% (inactive)	85% (inactive)	87.4% (inactive)	0.71% (inactive)	86.7%	87.4%	-0.55% (inactive)	23.5% (inactive)
CC(C)Oc1cccc(-c2cc(C(=O)N3CCN(S(C)(=O)=O)CC3)c3ccccc3n2)c1	90.5%	94% (inactive)	90.5% (inactive)	64% (inactive)	65.7% (inactive)	-9.72% (inactive)	75.4%	65.7%	-1.84% (inactive)	-6.03% (inactive)
O=C(O)CCn1c(SCc2ccccc2)nc2ccccc21	116%	107% (inactive)	116% (inactive)	112% (inactive)	89.3% (inactive)	12.2% (inactive)	77%	89.3%	-5.73% (inactive)	5.65% (inactive)
O=C(CSc1nc2cc(Cl)ccc2s1)N1CCN(C(=O)c2ccco2)CC1	91%	84.5% (inactive)	91% (inactive)	91.6% (inactive)	100% (inactive)	0.815% (inactive)	99.5%	100%	-3.87% (inactive)	0.97% (inactive)
O=C(COc1ccccc1Cl)OCC(=O)N1CCN(S(=O)(=O)c2ccccc2)CC1	101%	85% (inactive)	101% (inactive)	89.4% (inactive)	87.4% (inactive)	-1.84% (inactive)	89.2%	87.4%	-6.13% (inactive)	-2.79% (inactive)
Cc1ccc(C)c2[nH]c(=O)c(CCNC(=O)c3ccc(Br)o3)cc12	87%	87% (inactive)	87% (inactive)	72.8% (inactive)	89.3% (inactive)	5.93% (inactive)	83.4%	89.3%	-7.81% (inactive)	-4.6% (inactive)
CCOC(=O)N1CCC(NC(=O)CCC(=O)N2CC(C)Oc3ccc(Cl)cc32)CC1 (stereo not given)	104%	96% (inactive)	104% (inactive)	94.6% (inactive)	92.5% (inactive)	6.71% (inactive)	85.8%	92.5%	-5.53% (inactive)	-9.33% (inactive)
CCCCn1c(SCC(=O)NCc2ccccc2)nc2ccc(N3CCOCC3)cc2c1=O	80%	89.5% (inactive)	80% (inactive)	98.1% (inactive)	74% (inactive)	-5.76% (inactive)	79.8%	74%	-1.22% (inactive)	1.8% (inactive)
O=C(CCNC(=O)Cn1ccc2ccccc2c1=O)NCCN1CCN(c2ccccc2F)CC1	96%	92% (inactive)	96% (inactive)	99.2% (inactive)	88.1% (inactive)	9.11% (inactive)	79%	88.1%	-4.87% (inactive)	-1.45% (inactive)
Cn1c(=O)c2c(nc(NCC3CCCO3)n2C)n(C)c1=O (stereo not given)	102%	104% (inactive)	102% (inactive)	105% (inactive)	103% (inactive)	7.24% (inactive)	95.5%	103%	-1.33% (inactive)	-3.11% (inactive)

From PubChem BioAssay
